# Source: PubChem (several laboratories)
# The list is not random: actives were taken first. Their share in the collection is about 1.6%.
# ASAP1 inh: inhibitors of human ASAP1 ArfGAP activity. ASAP1-stimulated ARF1 GTP hydrolysis, GDP FP detection. inhibition, % at 16.5 µM. hit rate 0.19% among 360,000. AID 624377; in the data active = inhibition above about 25%;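 note: 0% = vehicle with enzyme and substrate and 100% = no enzyme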
# ARFGAP1 inhibitor: inhibits rat ARF GTPase activating protein 1 | AID 651572 | Arfgap1-stimulated ARF1 GTP hydrolysis, GDP FP detection | inhibition, % at 16.5 µM | hit rate 0.26% among 360,000;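 active = inhibition above a per-plate limit, mean inhibition of low control wells plus 3 SD, cut at about 25% in these data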;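 note: 0% = DMSO wells with enzyme and 100% = wells lacking Arfgap1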
# Target sequence (Q62848 1-136 limits assumed): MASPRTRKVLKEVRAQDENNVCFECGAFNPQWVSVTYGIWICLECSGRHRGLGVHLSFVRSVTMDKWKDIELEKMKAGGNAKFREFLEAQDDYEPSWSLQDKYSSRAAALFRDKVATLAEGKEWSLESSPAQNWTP
#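 System: truncated rat Arfgap1 GAP domain / Medium: HEPES-based buffer, pH 7.5 / Also added: N-terminally truncated human ARF1-GTP substrate / Incubation: enzyme reaction 120 min at 25 °C after 20 min preincubation / Measured by: FP of antibody-bound GDP Alexa 633 tracer, ex 620/em 688 nm / Replicates: singlicate, each compound tested once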
# Neddyl block: inhibitors of human cullin neddylation; inhibition, % at 25 µM; hit rate 0.58% among 360,000; AID 651699; TR-FRET cullin neddylation, biochemical; P61081+Q13564; in the data active = inhibition above about 36%
# H9c2 protect: myocardial damage modulation in H9c2 cells. H9c2 cardiomyocytes, H2O2 injury protection, ATPLite, 2 h. protection from H2O2 cell death, % at 20 µM. hit rate 0.63% among 360,000. AID 588492;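 active = compounds giving at least 50% protection of heart cells from peroxide-induced death in the single-dose screen, raw or plate-pattern-corrected value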;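 note: 0% = DMSO wells with peroxide and 100% = DMSO wells without peroxide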
# ARFGAP1 confirm: confirmation of rat ARFGAP1 inhibitors; AID 651608; inhibition, % at 16.5 µM; hit rate 30% among 890; shares compounds with ARFGAP1 inhibitor; ARFGAP1-stimulated ARF1 GTP hydrolysis, GDP tracer FP;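 active = average inhibition over triplicates above the hit cutoff set in the earlier primary screen, cut at about 25% in these data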;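 note: 0% = Arfgap1 plus ARF1-GTP with DMSO and 100% = wells lacking Arfgap1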
# Target sequence (Q62848 whole entry, looked up): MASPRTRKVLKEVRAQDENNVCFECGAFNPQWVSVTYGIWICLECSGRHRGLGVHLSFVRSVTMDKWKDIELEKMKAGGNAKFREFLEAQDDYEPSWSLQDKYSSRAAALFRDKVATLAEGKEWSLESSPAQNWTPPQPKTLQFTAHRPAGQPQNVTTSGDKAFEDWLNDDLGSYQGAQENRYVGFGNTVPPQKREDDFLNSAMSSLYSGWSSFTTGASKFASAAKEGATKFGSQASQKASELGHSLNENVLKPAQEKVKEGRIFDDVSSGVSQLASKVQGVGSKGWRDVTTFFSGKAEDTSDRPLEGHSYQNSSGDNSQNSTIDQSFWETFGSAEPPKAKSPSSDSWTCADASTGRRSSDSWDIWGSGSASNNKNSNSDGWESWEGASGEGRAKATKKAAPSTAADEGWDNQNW
# The depositor's hits bear a star; . = not tested or not shown; ! = not active in a repeat.
SMILES,ASAP1 inh,ARFGAP1 inhibitor,Neddyl block,H9c2 protect,ARFGAP1 confirm
CCSc1nnc(Cc2cc(=O)[nH]c(=O)[nH]2)n1-c1ccc(Cl)cc1,1,30*,1,-16,-9
C=CCNc1nc(NCc2cccc(OC)c2)c2sc(-c3ccccc3)cc2n1,14,26*,-229,-8,26*
Cc1cc(-c2cc(NC=O)c3ncc(-c4cccc(C(=O)NCCN(C)C)c4)n3c2)cc(C)c1O,14,27*,11,7,58*
CN(c1cccnc1)c1ccc(NC(=O)Cc2c[nH]c3ccccc23)cc1-c1ccc(F)c(F)c1,3,25*,.,.,6
C=CCN(c1ccccc1OC)S(=O)(=O)c1cccc(C(=O)OCC(=O)c2c[nH]c3ccccc23)c1,2,8,-12,-6,.
Cc1ccc2nc(SCC(=O)c3ccccc3)nc(=O)n2c1,18,37*,1,-2,47*
CC1=CC(=O)c2ccccc2C1=O,1,26*!,6,-38,-1
O=NN(CCF)C(=O)NC1CCS(=O)(=O)CC1,-1,-3,3,.,.
COc1ccccc1CNC(=O)CSc1nnc2ccc(-c3cccnc3)nn12,-3,-1,-12,3,.
Cc1ccc(S(=O)(=O)NCCCNc2ccc([N+](=O)[O-])cc2)cc1,12,-1,-42,-12,.
Cc1cccc(C(=O)OCC(=O)NC(=O)NC2CCCCC2)c1,23,-5,6,-4,.
O=C1C(N2CCOCC2)=Cc2cccc3cccc1c23,-2,2,-48,13,.
Cc1nc2ccc(NC(=O)C3CCN(S(=O)(=O)c4cccs4)CC3)cc2s1,9,25*,8,-7,3
Cc1cccc(Nc2ncccc2C(=O)NCc2cccs2)c1C,8,26*,4,-5,7
COc1ccc(CNC(=O)CSc2nnc(C(F)(F)F)n2C)cc1,4,29*,-8,6,-5
COc1ccccc1-c1oc2ccccc2c1-c1ccc2cc[nH]c2c1,10,26*,.,-12,12
COc1ccc(NC(=O)C2CCCN(S(=O)(=O)c3ccc4c(c3)CC(C)N4C(C)=O)C2)cc1 (stereo not drawn),-2,26*,-8,-5,1
O=C(Nc1ccc2ncccc2c1)c1cccc(Br)c1,5,1,-6,5,.
Cc1c(C(=O)Nc2ccc(-n3cnnn3)cc2)oc2ccccc12,24,26*,.,13,47*
O=C(Nc1ccc(-c2csc(Nc3cccc(C(F)(F)F)c3)n2)cc1)c1ccccc1,16,10,1,-7,.
COc1cc(OC)cc(-c2sc3ccc(OC)cc3c2-c2ccc(O)cc2)c1,13,26*,36,-7,12
CC(C)N(C(=O)NC(=O)Nc1ccc(S(=O)(=O)N2CCCC2)cc1)S(C)(=O)=O,17,36*,4,-3,14
COc1ccc(NC(=O)c2cccc3c(-c4ccc(OC)cc4C)coc23)cc1,-10,7,6,-8,.
CC(=O)c1cccc(NC(=O)c2cccc3c(-c4cnn(C)c4)coc23)c1,7,28*,3,47,25*
Cc1cccc(/C=C2/Sc3ccc(C(=O)NCCCN4CCOCC4)cc3NC2=O)c1,6,11,13,-6,.
SMILES,ASAP1 inh,ARFGAP1 inhibitor,Neddyl block,H9c2 protect,ARFGAP1 confirm
Cc1ccc[n+](C(C)C(=O)c2ccc(Cl)cc2)c1 (stereo not drawn),6,45*,6,2,-2
Cc1cc(OCC(=O)Nc2cccnc2)c2c(C)c(C)c(=O)oc2c1,20,29*,.,-7,30*
COC(=O)C1=C(C)N(Cc2ccccc2C(F)(F)F)C(=NCc2cccc(C(F)(F)F)c2)NC1c1cccc(Cl)c1 (stereo not drawn),7,14,.,.,.
COc1ccc(NC(=O)Nc2nnc(-c3ccco3)s2)cc1,6,35*,2,-9,-4
CC(=O)NC(C)(c1ccccc1)c1nc(-c2cccc(F)c2)cs1 (stereo not drawn),-15,1,-11,1,.
COc1ccc(-c2c(-c3ccc(OCC(=O)NN)cc3O)n[nH]c2C(F)(F)F)cc1,25,32*,17,-6,24
COc1ccc(NC(=O)c2cccc3c(-c4cnn(C)c4)coc23)cc1,19,30*,13,44,30*
COC(=O)[C@]12C[C@H](CC(=O)N3CCSCC3)C(=O)N(Cc3ccc4c(c3)OCO4)C1=C[C@H](C(C)(C)C)O[C@@H]2C,-5,3,.,.,.
CCN1CCN(C(=O)Cn2ncc3c([nH]c4ccc(C)cc43)c2=O)CC1,2,25*,25,4,29*
OC(c1cccc(Cl)c1)c1ncc(-c2ccc(C(F)(F)F)cc2)[nH]1 (stereo not drawn),.,.,12,-22,.
COCCNC(=O)C1(C)CCCN(Cc2ccc3ccccc3c2Br)C1 (stereo not drawn),2,2,-245,0,.
COc1cc(CNc2nc3ccccc3n2Cc2ccccc2)ccc1O,-17,5,0,0,.
Cc1cccc(C)c1NC(=O)C(c1cccc2ccccc12)n1c(=O)c(-c2cc3ccccc3[nH]2)nc2ccccc21 (stereo not drawn),6,10,.,.,.
O=C(Nc1ccccc1N1CCCC1)c1ccc(Cl)cc1Cl,-18,30*,5,-9,-4
COc1ccc(NS(=O)(=O)c2cccc(C(=O)N/N=C(\C)c3ccncc3)c2)cc1,6,39*,1,-10,6
Cn1c(C(=O)NCC2CCCO2)cc2c(=O)[nH]c3ccccc3c21 (stereo not drawn),15,25*,27,2,-3
CCOc1ccc(-c2[nH]ncc2-c2ccccc2)c(O)c1,14,25*,3,-4,6
COc1ccc(NC(=O)CSc2nnc(-c3ccncc3)n2CC2CCCO2)c(OC)c1 (stereo not drawn),-4,26*,0,-6,-3
COc1cccc(C(=O)NNC(=O)c2sccc2-n2cccc2)c1,-3,-1,0,0,.
CCCCn1nnnc1C1(C)CCC(=O)N1CCOC (stereo not drawn),-2,7,-11,.,.
Cc1cc(NC(=O)NC(=O)c2ccccc2NC(=O)CN(C)C)ccc1Oc1ncc(Br)cn1,5,31*,1,9,6
CC1(C(=O)NCc2ccc3c(c2)OCO3)CCN1C(=O)Cc1ccc(Cl)cc1Cl (stereo not drawn),-14,10,4,5,.
CC(C)NC(=O)C1(C)CCN1C(=O)c1cccn1C (stereo not drawn),-5,-1,6,7,.
COc1ccc(/C=N/Nc2ncc(Br)cn2)c(OC)c1,12,-5,12,-6,.
